Assay outcomes deposited in PubChem BioAssay by several laboratories.
MIN6 prolif-1: inducers of beta-cell replication in MIN6 cells; MIN6 cells proliferation, ATPlite luminescence, 48 h; cells starved in 0.2% serum; 100% = growth in 10% serum; proliferation, % at 10 µM; 330,000 tested, 0.29% active; AID 2380;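 active means compounds whose signal lies at least 3.5 SD above the mean of all wells on their plate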;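 further: 0% = DMSO-treated cells in low-serum medium and 100% = 10% serum control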
UCH37 DUB inh: inhibitors of human deubiquitinating enzyme UCH37. Q9Y5K5. 330,000 tested, 0.33% active. purified proteasome/UCH37, Ub-AMC cleavage fluorescence. inhibition, % (test concentration not listed). AID 588478;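 active means mean inhibition over replicate wells above about 20%, limit read from the data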;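 further: 0% = compound-free wells with enzyme and 100% = wells lacking proteasome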
Target sequence (Q9Y5K5 whole entry, looked up): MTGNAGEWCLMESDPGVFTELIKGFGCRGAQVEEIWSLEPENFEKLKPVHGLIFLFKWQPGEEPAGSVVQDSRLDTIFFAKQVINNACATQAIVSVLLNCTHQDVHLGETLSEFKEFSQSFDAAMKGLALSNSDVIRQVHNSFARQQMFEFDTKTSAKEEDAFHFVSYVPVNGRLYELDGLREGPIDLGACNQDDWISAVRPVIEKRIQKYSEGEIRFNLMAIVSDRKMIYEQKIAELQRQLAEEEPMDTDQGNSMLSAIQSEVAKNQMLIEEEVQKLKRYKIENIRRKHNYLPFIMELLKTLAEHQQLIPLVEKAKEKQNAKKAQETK
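System: Proteasome-associated human UCH37 deubiquitinase; Input: 0.15 nM proteasome in added enzyme buffer; Also added: Ub-AMC substrate from 1 µM stock; Incubation: 30 min compound-proteasome preincubation then 25 min substrate reaction, room temperature; Detection: fluorescence, ex 355 nm, em 460 nm; Read-out: % inhibition of Ub-AMC cleavage fluorescence; Benchmarks: no-proteasome and no-compound wells.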
Rev-erbA mod: Rev-erb alpha (human) modulation | Rev-erbα–FITC-DNA binding, fluorescence polarization, 90 min | activity, % at 10 µM | P20393 | 370,000 tested, 0.79% active;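 active means activity above about 14%, limit read from the data; passing the limit was not always enough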;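 further: 0% = DMSO wells with 35 nM protein and 100% = DMSO wells with 750 nM protein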
PG9 Ab binder: PG9 antibody binding by small molecule | 360,000 tested, 0.43% active | TR-FRET gp120-PG9 antibody binding | inhibition, % at 6.7 µM; in the data active means inhibition above about 8.5%
CR mimetic SO: lowers age-related superoxide in aged yeast cells | S. cerevisiae aged cells, superoxide DHE fluorescence; stronger effect = lower value | superoxide response (% of plate mean), % at 10 µM | 330,000 tested, 0.18% active | AID 2690;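 active means superoxide response under a set limit, about three screen SD below normal, cut at about 65% in these data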;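 further: yeast aged for seven days with compound at 30 °C before DHE staining; 100% = average MFI of all compound-treated wells on the plate with controls excluded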
Rce1 inhib: inhibitors of yeast Ras-converting enzyme; Q03530; yeast membranes, quenched prenylated peptide cleavage fluorescence; calls only; 290,000 tested, 0.27% active; AID 2563;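 active means fall in fluorescence gain of 50% or more versus controls, with final raw signal at or below 3038400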;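 further: plate controls were neutral control wells for no effect and wells lacking membranes for full effect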
Target sequence (Q03530 whole entry, looked up): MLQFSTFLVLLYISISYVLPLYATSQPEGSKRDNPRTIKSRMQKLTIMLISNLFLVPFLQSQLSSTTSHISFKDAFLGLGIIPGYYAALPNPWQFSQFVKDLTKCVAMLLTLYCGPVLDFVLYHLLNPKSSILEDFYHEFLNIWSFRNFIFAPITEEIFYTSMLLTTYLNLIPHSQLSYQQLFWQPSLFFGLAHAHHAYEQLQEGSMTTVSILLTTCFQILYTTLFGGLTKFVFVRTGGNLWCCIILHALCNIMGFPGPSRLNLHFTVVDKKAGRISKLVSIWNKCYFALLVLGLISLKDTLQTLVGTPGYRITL
MIN6 prolif-2: confirmation of inducers of beta-cell replication in MIN6 cells; shares compounds with MIN6 prolif-1; proliferation increase, % at 50 µM; 920 tested, under 10 active; MIN6 beta-cell proliferation, ATPlite luminescence, 48 h; cells kept in 0.2% serum; scaled between 0.2% and 10% serum;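 active means proliferation increase above 40% at any of the four tested concentrations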
Superoxide pick: yeast aging superoxide inhibition, cherry pick confirmation. superoxide response (% of plate), % at 10 µM. S. cerevisiae aging, superoxide DHE fluorescence; stronger effect = lower value. 850 tested, 1% active. shares compounds with CR mimetic SO;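 active means superoxide signal below 65% of the plate average of sample wells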;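 further: cells aged with compound for 7 days at 30 degrees C before staining; 100% equals mean DHE fluorescence of all compound wells on the plate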
DHE counter: counter-screen for compounds affecting DHE oxidation and fluorescence in yeast; fluorescence response, % at 10 µM; AID 435000; shares compounds with CR mimetic SO; S. cerevisiae BY4741, flow cytometry; stronger effect = lower value; 850 tested, under 10 active;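 active means fluorescence response below 15%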;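 further: percent of the mean fluorescence averaged over all compound wells on the plate; lower means stronger quenching of DHE signal or ROS scavenging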
PG9 bind confirm: confirmation of small molecules binding HIV-1 gp120 antibody PG9; TR-FRET PG9 antibody binding, biochemical; 1,500 tested, 90% active; inhibition, % at 6.7 µM; shares compounds with PG9 Ab binder; AID 651571; in the data active means inhibition above about 9%
PGV04 counter: binds control antibody PGV04 in PG9 binder counter-screen; shares compounds with PG9 Ab binder; TR-FRET PGV04 antibody-gp120 binding, biochemical; inhibition, % at 6.7 µM; 1,500 tested, 95% active; AID 651604; in the data active means inhibition above about 9.5%
Rev-erbA confirm: confirmation of modulators of human Rev-erb alpha DNA binding; shares compounds with Rev-erbA mod; Rev-erb alpha FITC-DNA binding, fluorescence polarization, 90 min; activation, % at 25 µM; 3,000 tested, 61% active;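 active means activation at or above a set limit, or at least 3 SD above the negative control mean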;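 further: 0% = 35 nM protein with DMSO and 100% = 750 nM protein high control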
The depositor's hits bear a star; i = inactive; · = no result given. An excerpt weighted towards active compounds, which were near 1.9% of everything screened.

SMILES	MIN6 prolif-1	UCH37 DUB inh	Rev-erbA mod	PG9 Ab binder	CR mimetic SO	Rce1 inhib	Superoxide pick	DHE counter	others
CON=C(Cn1ncc(NC2CCCCC2)c(Br)c1=O)c1ccc(Cl)cc1	·	0.6	·	·	·	·	·	·
CCc1ccc(NC(=O)CSc2ccc(-c3ccccn3)nn2)cc1	-7.1	-0.5	7.4	4.0	58.8*	i	125.6	112.7
Cc1csc(Nc2ccccc2C(F)(F)F)n1	-1.8	7.0	1.7	1.2	64.3*	i	108.1	100.8
CSc1ncc(Cl)c(C(=O)Nc2c(C)cccc2C)n1	-0.5	0.0	-9.5	-1.5	106.0	i	107.7	104.8
CCCC12CN3CCN(CC(C3)C1=NNC(=O)c1ccccc1Cl)C2	·	2.0	·	·	·	·	·	·
O=C(Nc1ccc(F)cc1)C(=O)c1c(O)[nH]c2ccc([N+](=O)[O-])cc12	-0.9	9.2	·	·	64.4*	i	86.8	101.2
COc1ccc(C(=O)N=C2SC3CS(=O)(=O)CC3N2c2ccc(N(C)C)cc2)cc1OC (centres undefined)	14.2*	-108.0	53.2*	-1.5	90.8	i	·	·	MIN6 prolif-2=3.1;Rev-erbA confirm=12.5
CCOCCCn1c(=NC(=O)c2ccco2)c(C(=O)OCC)cc2c(=O)n3cccc(C)c3nc21	4.2	-172.3	1.3	-1.4	97.3	i	·	·
N#Cc1c(N=CN2CCOCC2)sc2c1CCCCC2	·	8.6	·	·	·	·	·	·
NC(=O)c1ccccc1NS(=O)(=O)c1ccccc1	3.1	-21.2	0.2	-1.5	111.1	i	101.1	91.7
COc1ccc(-n2c(C)cc(C(=O)CN3CCC(C)CC3)c2C)cc1	-5.1	3.5	-3.1	-2.1	65.5*	i	104.3	89.2
CCSc1ncc(Cl)c(C(=O)Nc2ccccc2Cl)n1	-0.4	-0.2	-2.1	0.5	92.8	i	108.0	101.4
Cc1cc(C)c(C#N)c(SCC(=O)N2CCCCC2)n1	-0.8	2.9	-1.1	-0.5	106.0	i	·	·
CC(=O)Nc1ccc(NS(=O)(=O)c2ccccc2)cc1	-2.0	4.1	5.9	-0.8	97.3	i	104.1	88.3
C=CCn1c(SCC(=O)Nc2cc(C)c(Cl)cc2OC)nnc1-c1ccco1	-2.8	1.0	4.0	-1.7	97.5	i	103.7	97.2
COc1ccccc1NC(=O)CSc1ccc(-c2ccc(-n3ccnc3)cc2)nn1	-0.7	-0.5	8.2	7.8	99.2	i	105.2	90.1
CC1CCCN(CC(O)=C(C#N)c2nc3ccccc3[nH]2)C1 (centres undefined)	·	4.3	·	·	·	·	·	·
C=CCn1c(SCC(=O)Nc2cc(C)ccc2OC)nnc1-c1ccco1	2.4	-1.0	3.0	1.2	115.5	i	95.8	91.1
Cc1ccc(C(=O)OCC(=O)c2c[nH]c3ccccc23)cc1	-3.5	3.7	-3.6	0.7	105.5	i	·	·
CCn1c2ccccc2c2cc(/C(C)=N/O)ccc21	2.7	·	5.3	-0.9	100.6	i	103.8	121.6
O=C(NCC1CCCO1)C1CCCN(S(=O)(=O)c2ccc(F)cc2)C1 (centres undefined)	1.9	0.0	-4.6	-1.4	88.3	i	·	·
COc1ccc2c(c1)c1nnc(SC)nc1n2C	-2.2	4.4	6.7	1.0	43.8*	i	66.5	87.4
S=C(NN=Cc1ccc(Br)cc1)N1CCCCC1	·	1.3	·	·	·	·	·	·
c1ccc(NN=C2CCCc3ccccc32)nc1	·	4.6	·	·	·	·	·	·
Cc1ccccc1NC(=O)CSc1nc(N)c(C#N)cc1C#N	-0.3	-23.8	-3.4	-0.9	97.3	i	·	·
SMILES	MIN6 prolif-1	UCH37 DUB inh	Rev-erbA mod	PG9 Ab binder	CR mimetic SO	Rce1 inhib	Superoxide pick	DHE counter	others
COc1ccc(/C=C/C(=O)NCC(=O)NN=Cc2cc(Br)ccc2OCc2ccccc2)cc1	·	1.8	·	·	·	·	·	·
Cc1nn(-c2ccccc2)cc1C=NNS(=O)(=O)c1ccccc1	·	4.5	·	·	·	·	·	·
CCn1c2ccccc2c2cc(N)ccc21	-5.3	-65.4	-0.5	-1.9	99.2	i	95.8	96.4
CCOc1ccc(N=Nc2c(=O)[nH]n3c(C)cc(C)nc23)cc1	-0.1	24.6*	16.2	-16.8	52.4*	i	99.7	110.4
CSc1cccc(NS(=O)(=O)c2ccccc2)c1	-0.2	2.8	-2.1	-0.3	104.1	i	100.1	102.2
CCOC(=O)CSc1nnc(-c2cc(OC)c(OC)c(OC)c2)o1	-0.6	-0.5	-2.3	-0.3	99.5	i	94.0	98.3
C=CCNC(=O)c1cc2c(=O)n3cccc(C)c3nc2s1	1.4	-473.1	-0.2	0.6	96.2	i	·	·
OCCN(CCO)c1ccc(C(c2ccc(Cl)cc2)c2ccc(N(CCO)CCO)cc2Cl)c(Cl)c1	-3.6	1.8	0.6	-1.3	61.8*	i	94.9	96.7
CCCCNC(=O)C(NC(=O)c1ccc(C)cc1)C(=O)c1ccccc1 (centres undefined)	·	·	2.2	-0.9	·	·	·	·
COCCCn1c(=O)/c(=C\c2ccc(OC(F)F)c(OC)c2)s/c1=C(/C#N)C(N)=O	9.0*	·	2.4	13.8*	99.2	i	·	·	MIN6 prolif-2=-1.2;PG9 bind confirm=36.2*;PGV04 counter=38.9*
O=C(NN=Cc1ccc(F)cc1)c1ccc(Cn2cc(Br)c([N+](=O)[O-])n2)o1	·	6.4	·	·	·	·	·	·
CCOc1cccc(-c2nnc(SCC(=O)Nc3ccc(OC)c(OC)c3)n2N)c1	-2.9	1.1	0.3	-2.2	85.5	i	91.7	93.7
C=C(C)CNC(=S)NNC(=O)CCn1c2ccccc2c2ccccc21	-2.7	0.9	4.9	0.2	103.8	i	104.5	91.2
CC(C)=NNC(=O)c1c(O)c2ccccc2[nH]c1=O	-4.4	3.1	2.1	-1.7	62.1*	i	83.0	94.4
C#CCSc1nnc(-c2ccc([N+](=O)[O-])cc2)o1	-2.5	6.2	3.2	0.0	54.0*	i	72.5	92.9
CC1CCCC(C)N1C(=O)c1cccc2c1-c1ccccc1C2=NO (centres undefined)	·	1.8	·	·	·	·	·	·
Cc1ccc2c(c1)C=CC(C)(C)S2=O (centres undefined)	-1.6	2.5	-0.2	-2.9	63.6*	i	97.2	112.1
CCC(CC)NCc1ccc2c(c1)c1ccccc1n2CC	-3.9	·	4.2	-2.6	101.2	i	107.0	93.0
CC(=NNc1nc2ccccc2[nH]1)c1cc2ccccc2o1	·	-11.1	·	·	·	·	·	·
COc1ccc(OC)c2c1sc(=NC(=O)C1COc3ccccc3O1)n2C (centres undefined)	7.7*	-1.7	29.0*	-0.8	95.6	i	·	·	MIN6 prolif-2=-2.1;Rev-erbA confirm=20.5*
COc1cccc(NC(=O)CSc2nnc(-c3cccc(OC(C)C)c3)n2N)c1	-3.4	4.1	1.0	1.7	90.2	i	i	101.0
